Values after ≈ are worked out from the molar mass of the structure shown.
What was measured:
Salmonella typhimurium [1] = assay: Mutagenic activity in Salmonella typhimurium TA102 at 0.312 to 5 mg/plate preincubated for 20 mins before addition in presence of liver S9 mixture; type: toxicity, organism-based; conditions: salmonella enterica subsp. enterica serovar typhimurium
How it was run: (§1)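 Pre-incubation trial (Trial II) with histidine-dependent auxotrophs. Test solution is pre-incubated with bacterial suspension and S9 mix (10% v/v) or substitution buffer before plating on selective agar. Revertant colonies are counted against the concurrent vehicle control. Triplicate plates per dose and per control (negative, vehicle, positive reference mutagens).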

Salmonella typhimurium [2] = assay: Mutagenic activity in Salmonella typhimurium TA98 at 0.312 to 5 mg/plate preincubated for 20 mins before addition in presence of liver S9 mixture; type: toxicity, organism-based; conditions: salmonella enterica subsp. enterica serovar typhimurium; how it was run: as §1
Salmonella typhimurium [3] = assay: Mutagenic activity in Salmonella typhimurium TA100 at 0.312 to 5 mg/plate measured after incubation of upside down for 48 hrs in presence of liver S9 mixture; type: toxicity, organism-based; conditions: salmonella enterica subsp. enterica serovar typhimurium, s9, 48 h
How it was run: (§2)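 Plate incorporation trial (Trial I) with histidine-dependent auxotrophs. Revertant colonies are counted against the concurrent vehicle control. Each dose and each control, including negative, vehicle and positive reference mutagens, run in triplicate plates.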

Salmonella typhimurium [4] = assay: Mutagenic activity in Salmonella typhimurium TA1535 at 0.312 to 5 mg/plate measured after incubation of upside down for 48 hrs in absence of liver S9 mixture; type: toxicity, organism-based; conditions: salmonella enterica subsp. enterica serovar typhimurium; how it was run: as §2
[5] = Cytotoxicity against human PZ-HPV-7 cells after 3 days MTT assay; type: functional, cell-based; conditions: 72 h
How it was run: (§3)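 Cells held as monolayers in DMEM with 10% supplement. Seeded in 96-well plates on day 0 at densities set by doubling time: 1 × 10⁴/mL for HeLa and NCI-69, 2 × 10⁴/mL for MCF-7, 3 × 10⁴/mL for PZ-HPV-7. Five dilutions (10⁻⁸–5 × 10⁻⁶ mol/l), freshly prepared, added for 72 h. Growth read by MTT (succinate dehydrogenase activity); IC50 derived.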

HeLa = assay: Cytotoxicity against human HeLa cells after 3 days MTT assay; type: functional, cell-based; conditions: 72 h; how it was run: as §3
Salmonella typhimurium [6] = assay: Mutagenic activity in Salmonella typhimurium TA1535 at 0.312 to 5 mg/plate preincubated for 20 mins before addition in absence of liver S9 mixture; type: toxicity, organism-based; conditions: salmonella enterica subsp. enterica serovar typhimurium; how it was run: as §1
Salmonella typhimurium [7] = assay: Mutagenic activity in Salmonella typhimurium TA102 at 0.312 to 5 mg/plate preincubated for 20 mins before addition in absence of liver S9 mixture; type: toxicity, organism-based; conditions: salmonella enterica subsp. enterica serovar typhimurium; how it was run: as §1
NCI-H69 = assay: Cytotoxicity against human NCI-H69 cells after 3 days MTT assay; type: functional, cell-based; conditions: NCI-H69, 72 h; how it was run: as §3
Salmonella typhimurium [8] = assay: Mutagenic activity in Salmonella typhimurium TA1537 at 0.312 to 5 mg/plate preincubated for 20 mins before addition in presence of liver S9 mixture; type: toxicity, organism-based; conditions: salmonella enterica subsp. enterica serovar typhimurium; how it was run: as §1
Salmonella typhimurium [9] = assay: Mutagenic activity in Salmonella typhimurium TA98 at 0.312 to 5 mg/plate preincubated for 20 mins before addition in absence of liver S9 mixture; type: toxicity, organism-based; conditions: salmonella enterica subsp. enterica serovar typhimurium; how it was run: as §1
Salmonella typhimurium [10] = assay: Mutagenic activity in Salmonella typhimurium TA100 at 0.312 to 5 mg/plate preincubated for 20 mins before addition in absence of liver S9 mixture; type: toxicity, organism-based; conditions: salmonella enterica subsp. enterica serovar typhimurium; how it was run: as §1
Salmonella typhimurium [11] = assay: Mutagenic activity in Salmonella typhimurium TA1537 at 0.312 to 5 mg/plate preincubated for 20 mins before addition in absence of liver S9 mixture; type: toxicity, organism-based; conditions: salmonella enterica subsp. enterica serovar typhimurium; how it was run: as §1
Salmonella typhimurium [12] = assay: Mutagenic activity in Salmonella typhimurium TA100 at 0.312 to 5 mg/plate measured after incubation of upside down for 48 hrs in absence of liver S9 mixture; type: toxicity, organism-based; conditions: salmonella enterica subsp. enterica serovar typhimurium; how it was run: as §2
Salmonella typhimurium [13] = assay: Mutagenic activity in Salmonella typhimurium TA102 at 0.312 to 5 mg/plate measured after incubation of upside down for 48 hrs in presence of liver S9 mixture; type: toxicity, organism-based; conditions: salmonella enterica subsp. enterica serovar typhimurium, s9, 48 h; how it was run: as §2
Salmonella typhimurium [14] = assay: Mutagenic activity in Salmonella typhimurium TA1537 at 0.312 to 5 mg/plate measured after incubation of upside down for 48 hrs in presence of liver S9 mixture; type: toxicity, organism-based; conditions: salmonella enterica subsp. enterica serovar typhimurium, s9, 48 h; how it was run: as §2
MCF7 = assay: Cytotoxicity against human MCF7 cells after 3 days MTT assay; type: functional, cell-based; conditions: MCF7, 72 h; how it was run: as §3
Salmonella typhimurium [15] = assay: Mutagenic activity in Salmonella typhimurium TA1535 at 0.312 to 5 mg/plate measured after incubation of upside down for 48 hrs in presence of liver S9 mixture; type: toxicity, organism-based; conditions: salmonella enterica subsp. enterica serovar typhimurium, s9, 48 h; how it was run: as §2
Salmonella typhimurium [16] = assay: Mutagenic activity in Salmonella typhimurium TA98 at 0.312 to 5 mg/plate measured after incubation of upside down for 48 hrs in absence of liver S9 mixture; type: toxicity, organism-based; conditions: salmonella enterica subsp. enterica serovar typhimurium; how it was run: as §2
Salmonella typhimurium [17] = assay: Mutagenic activity in Salmonella typhimurium TA102 at 0.312 to 5 mg/plate measured after incubation of upside down for 48 hrs in absence of liver S9 mixture; type: toxicity, organism-based; conditions: salmonella enterica subsp. enterica serovar typhimurium; how it was run: as §2
Salmonella typhimurium [18] = assay: Mutagenic activity in Salmonella typhimurium TA1535 at 0.312 to 5 mg/plate preincubated for 20 mins before addition in presence of liver S9 mixture; type: toxicity, organism-based; conditions: salmonella enterica subsp. enterica serovar typhimurium; how it was run: as §1
Salmonella typhimurium [19] = assay: Mutagenic activity in Salmonella typhimurium TA100 at 0.312 to 5 mg/plate preincubated for 20 mins before addition in presence of liver S9 mixture; type: toxicity, organism-based; conditions: salmonella enterica subsp. enterica serovar typhimurium; how it was run: as §1
Salmonella typhimurium [20] = assay: Mutagenic activity in Salmonella typhimurium TA98 at 0.312 to 5 mg/plate measured after incubation of upside down for 48 hrs in presence of liver S9 mixture; type: toxicity, organism-based; conditions: salmonella enterica subsp. enterica serovar typhimurium, s9, 48 h; how it was run: as §2
Salmonella typhimurium [21] = assay: Mutagenic activity in Salmonella typhimurium TA1537 at 0.312 to 5 mg/plate measured after incubation of upside down for 48 hrs in absence of liver S9 mixture; type: toxicity, organism-based; conditions: salmonella enterica subsp. enterica serovar typhimurium; how it was run: as §2

Row | Structure (SMILES) | Activity (Salmonella typhimurium [1]) | Activity (Salmonella typhimurium [2]) | Activity (Salmonella typhimurium [3]) | Activity (Salmonella typhimurium [4]) | IC50 [5] | IC50 (HeLa) | Activity (Salmonella typhimurium [6]) | Activity (Salmonella typhimurium [7]) | IC50 (NCI-H69) | Activity (Salmonella typhimurium [8]) | Activity (Salmonella typhimurium [9]) | Activity (Salmonella typhimurium [10]) | Activity (Salmonella typhimurium [11]) | Activity (Salmonella typhimurium [12]) | Activity (Salmonella typhimurium [13]) | Activity (Salmonella typhimurium [14]) | IC50 (MCF7) | Activity (Salmonella typhimurium [15]) | Activity (Salmonella typhimurium [16]) | Activity (Salmonella typhimurium [17]) | further results
1 | CC(C)CCOC(=O)Nc1nc(=O)n([C@@H]2O[C@H](C)[C@@H](O)[C@H]2O)cc1F | Non-toxic | Non-toxic | Non-toxic | Non-toxic | 250 µg/mL (≈ 696 µM) | 0.09 µg/mL (≈ 0.25 µM) | Non-toxic | Non-toxic | 370 µg/mL (≈ 1030 µM) | Non-toxic | Non-toxic | Non-toxic | Non-toxic | Non-toxic | Non-toxic | Non-toxic | 120 µg/mL (≈ 334 µM) | Non-toxic | Non-toxic | Non-toxic | Activity (Salmonella typhimurium [18]): Non-toxic; Activity (Salmonella typhimurium [19]): Non-toxic; Activity (Salmonella typhimurium [20]): Non-toxic; Activity (Salmonella typhimurium [21]): Non-toxic
2 | CCC(C)COC(=O)Nc1nc(=O)n([C@@H]2O[C@H](C)[C@H]3OC(=O)O[C@H]32)cc1F (stereo partly drawn) | Non-toxic | Non-toxic | Non-toxic | Non-toxic | 200 µg/mL (≈ 519 µM) | 0.18 µg/mL (≈ 0.467 µM) | Non-toxic | Non-toxic | 330 µg/mL (≈ 856 µM) | Non-toxic | Non-toxic | Non-toxic | Non-toxic | Non-toxic | Non-toxic | Non-toxic | 70 µg/mL (≈ 182 µM) | Non-toxic | Non-toxic | Non-toxic | Activity (Salmonella typhimurium [18]): Non-toxic; Activity (Salmonella typhimurium [19]): Non-toxic; Activity (Salmonella typhimurium [20]): Non-toxic; Activity (Salmonella typhimurium [21]): Non-toxic
3 | O=c1[nH]cc(F)c(=O)[nH]1 [FLUOROURACIL] | – | – | – | – | 170 µg/mL (≈ 1310 µM) | 0.04 µg/mL (≈ 0.308 µM) | – | – | 280 µg/mL (≈ 2150 µM) | – | – | – | – | – | – | – | 690 µg/mL (≈ 5300 µM) | – | – | – | –
4 | CCC(C)COC(=O)Nc1nc(=O)n([C@@H]2O[C@H](C)[C@@H](O)[C@H]2O)cc1F (stereo partly drawn) | Non-toxic | Non-toxic | Non-toxic | Non-toxic | 250 µg/mL (≈ 696 µM) | 0.09 µg/mL (≈ 0.25 µM) | Non-toxic | Non-toxic | 370 µg/mL (≈ 1030 µM) | Non-toxic | Non-toxic | Non-toxic | Non-toxic | Non-toxic | Non-toxic | Non-toxic | 120 µg/mL (≈ 334 µM) | Non-toxic | Non-toxic | Non-toxic | Activity (Salmonella typhimurium [18]): Non-toxic; Activity (Salmonella typhimurium [19]): Non-toxic; Activity (Salmonella typhimurium [20]): Non-toxic; Activity (Salmonella typhimurium [21]): Non-toxic
5 | C[C@H]1O[C@@H](n2cc(F)c(NC(=O)Oc3ccc([N+](=O)[O-])cc3)nc2=O)[C@H](O)[C@@H]1O | Non-toxic | Non-toxic | Non-toxic | Non-toxic | 90 µg/mL (≈ 219 µM) | 0.01 µg/mL (≈ 0.0244 µM) | Non-toxic | Non-toxic | 100 µg/mL (≈ 244 µM) | Non-toxic | Non-toxic | Non-toxic | Non-toxic | Non-toxic | Non-toxic | Non-toxic | 180 µg/mL (≈ 439 µM) | Non-toxic | Non-toxic | Non-toxic | Activity (Salmonella typhimurium [18]): Non-toxic; Activity (Salmonella typhimurium [19]): Non-toxic; Activity (Salmonella typhimurium [20]): Non-toxic; Activity (Salmonella typhimurium [21]): Non-toxic
6 | CC(C)CCOC(=O)Nc1nc(=O)n([C@@H]2O[C@H](C)[C@H]3OC(=O)O[C@H]32)cc1F | Non-toxic | Non-toxic | Non-toxic | Non-toxic | 350 µg/mL (≈ 908 µM) | 0.13 µg/mL (≈ 0.337 µM) | Non-toxic | Non-toxic | 310 µg/mL (≈ 804 µM) | Non-toxic | Non-toxic | Non-toxic | Non-toxic | Non-toxic | Non-toxic | Non-toxic | 100 µg/mL (≈ 260 µM) | Non-toxic | Non-toxic | Non-toxic | Activity (Salmonella typhimurium [18]): Non-toxic; Activity (Salmonella typhimurium [19]): Non-toxic; Activity (Salmonella typhimurium [20]): Non-toxic; Activity (Salmonella typhimurium [21]): Non-toxic
7 | C[C@H]1O[C@@H](n2cc(F)c(NC(=O)Oc3ccc(Cl)cc3)nc2=O)[C@H](O)[C@@H]1O | Non-toxic | Non-toxic | Non-toxic | Non-toxic | 70 µg/mL (≈ 175 µM) | 0.03 µg/mL (≈ 0.075 µM) | Non-toxic | Non-toxic | 90 µg/mL (≈ 225 µM) | Non-toxic | Non-toxic | Non-toxic | Non-toxic | Non-toxic | Non-toxic | Non-toxic | 100 µg/mL (≈ 250 µM) | Non-toxic | Non-toxic | Non-toxic | Activity (Salmonella typhimurium [18]): Non-toxic; Activity (Salmonella typhimurium [19]): Non-toxic; Activity (Salmonella typhimurium [20]): Non-toxic; Activity (Salmonella typhimurium [21]): Non-toxic

— ChEMBL document CHEMBL2040809, “Synthesis and biological activity evaluation of cytidine-5'-deoxy-5-fluoro-N-[(alkoxy/aryloxy)] carbonyl-cyclic 2',3'-carbonates” (Eur J Med Chem, 2012)
